The values below come from ChEMBL document CHEMBL2202985, “Novel series of 3-amino-N-(4-aryl-1,1-dioxothian-4-yl)butanamides as potent and selective dipeptidyl peptidase IV inhibitors” (Bioorg Med Chem Lett, 2012).

Data set [1] deals with Mus musculus. Nature of the data set: Inhibition of DPP4 in mouse plasma at 30 to 100 mg/kg, po. Type of data set: functional, organism-based.
Another data set is filed under the species Homo sapiens. Nature of the data set: Metabolic stability in human. The data set is classed as ADME, organism-based. To be noted: in vivo.
The species entered for data set [2] is Mus musculus. Nature of the data set: Metabolic stability in mouse. The data set is classed as ADME, organism-based. To be noted: in vivo.
The test system of data set [3] is Mus musculus. Nature of the data set: Inhibition of DPP4 in po dosed mouse plasma. The data set is classed as functional, organism-based.
The test system of data set [4] is Mus musculus. In words: Antidiabetic activity in po dosed ICR mouse assessed as blood glucose excursion after 20 to 120 mins by oral glucose tolerance test. The data set is classed as functional, organism-based. Summed up:
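ICR mice dosed orally with distilled water vehicle or compound at 1, 3 or 10 mg/kg (10 mL/kg). Tail-nick blood glucose read by glucometer 30 min after dosing, then oral glucose challenge 2 g/kg (10 mL/kg). Blood glucose measured from tail bleeds at 20, 40, 60 and 120 min after glucose.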

The source made the active and inactive calls. No cut-off for these calls is given here.

Turning to `N[C@@H](CC(=O)NC1(c2cccc(-c3cncs3)c2)CCS(=O)(=O)CC1)Cc1cc(F)c(F)cc1F`, the inhibition entry in the data set with Mus musculus [1] was “inactive”. The Stability result in the data set filed under Homo sapiens and in the data set listed under Mus musculus [2] was “Stable” in each case.

Consider `N[C@@H](CC(=O)NC1(c2cccc(-n3ccnc3)c2)CCS(=O)(=O)CC1)Cc1cc(F)c(F)cc1F`, for which the inhibition entry in the data set on Mus musculus [1] is “inactive”. Further, the Stability entry in the data set listed under Homo sapiens and in the data set listed under Mus musculus [2] was “Stable” in each case.

For `N[C@@H](CC(=O)NC1(c2nc(-c3ccccc3)cs2)CCS(=O)(=O)CC1)Cc1cc(F)c(F)cc1F`, the inhibition result with Mus musculus [3] is “Dose-dependent effect”. Moreover, the Activity entry in the data set on Mus musculus [4] is “Dose-dependent effect”. For the same compound, the Stability result in the data set listed under Homo sapiens and in the data set listed under Mus musculus [2] was “Stable” in each case.
